Measured values published in ChEMBL document CHEMBL5724801, “EUbOPEN Chemogenomics Library - Multiplex” (2024).
Values joined by “and” are separate entries in the source; they are usually repeats but may differ in a detail not shown here. Equal values may be shown once.

Tested on: U2OS
Assay: Multiplex assay against U2OS
Assay type: toxicity, cell-based
Details: human
Method in brief: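 Phenotypes for tubulin, mitochondrial mass and membrane permeability are expressed as per cents of healthy-nucleus cells. Cells were stained live at seeding with Hoechst33342, BioTracker Green Microtubule Cytoskeleton Dye, MitoTracker Red and Annexin V Alexa Fluor 680, then imaged after compound addition on a CQ1 microscope at 37°C and 5% CO2. Machine-learning gating in CellPathfinder separated Hoechst high-intensity objects from normal cells, divided normal cells by nuclear state (healthy, pyknosed, fragmented) and divided pyknosed cells into mitotic or apoptotic.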

[1] = 12 h, 1 µM, compound concentration 1 uM
[2] = 12 h, 10 µM, compound concentration 10 uM
[3] = 24 h, 1 µM, compound concentration 1 uM
[4] = 24 h, 10 µM, compound concentration 10 uM
[5] = 48 h, 1 µM, compound concentration 1 uM
[6] = 48 h, 10 µM, compound concentration 10 uM

For `CC(C)c1ccc(/C=N/NC(=O)c2ccc(O)cc2)cc1`, the “Population Apoptotic (%)” value [1] was 41.67% and 26.09%, the “Population Fragmented Nuclei (%)” value [1] was 0.58% and 4.67% and the “Population Healthy Nuclei (%)” value [1] was 88.92% and 80%. For the same compound, the “Population Hoechst High Intensity Objects (%)” value [1] was 0%, the “Population Membrane Permeable-Phenotype (%)” value [1] was 2.62% and 5.83% and the “Population Mitochondria Different-Phenotype (%)” value [1] was 0% and 12.5%. For the same compound, the “Population Mitotic Cells (%)” value [1] was 58.33% and 73.91%, the “Population Normal (%)” value [1] was 100% and the “Population Pyknosed Nuclei (%)” value [1] was 10.5% and 15.33%. The “Population Tubulin-Different-Phenotype (%)” value [1] was 1.64% and 1.67%, the “Total Cell Count” value [1] was 343 and 150 and the “Population Apoptotic (%)” value [2] was 32.5% and 45%. For the same compound, the “Population Fragmented Nuclei (%)” value [2] was 1.02% and 0%, the “Population Healthy Nuclei (%)” value [2] was 88.75% and 85.4% and the “Population Hoechst High Intensity Objects (%)” value [2] was 0%. The “Population Membrane Permeable-Phenotype (%)” value [2] was 2.88% and 2.56%, the “Population Mitochondria Different-Phenotype (%)” value [2] was 0% and 5.98% and the “Population Mitotic Cells (%)” value [2] was 67.5% and 55%. The “Population Normal (%)” value [2] was 100%, the “Population Pyknosed Nuclei (%)” value [2] was 10.23% and 14.6% and the “Population Tubulin-Different-Phenotype (%)” value [2] was 2.59% and 0%. The “Total Cell Count” value [2] was 391 and 137, the “Population Apoptotic (%)” value [3] was 30.95% and 46.15% and the “Population Fragmented Nuclei (%)” value [3] was 2.35% and 1.61%. For the same compound, the “Population Healthy Nuclei (%)” value [3] was 88.68% and 84.41%, the “Population Hoechst High Intensity Objects (%)” value [3] was 0% and the “Population Membrane Permeable-Phenotype (%)” value [3] was 1.69% and 3.18%. For the same compound, the “Population Mitochondria Different-Phenotype (%)” value [3] was 0.48% and 8.92%, the “Population Mitotic Cells (%)” value [3] was 69.05% and 53.85% and the “Population Normal (%)” value [3] was 100%. For the same compound, the “Population Pyknosed Nuclei (%)” value [3] was 8.97% and 13.98%, the “Population Tubulin-Different-Phenotype (%)” value [3] was 1.69% and 0.64% and the “Total Cell Count” value [3] was 468 and 186. For the same compound, the “Population Apoptotic (%)” value [4] was 51.02% and 50%, the “Population Fragmented Nuclei (%)” value [4] was 1.12% and 2.26% and the “Population Healthy Nuclei (%)” value [4] was 89.72% and 86.44%. The “Population Hoechst High Intensity Objects (%)” value [4] was 0%, the “Population Membrane Permeable-Phenotype (%)” value [4] was 1.88% and 2.61% and the “Population Mitochondria Different-Phenotype (%)” value [4] was 0% and 3.92%. For the same compound, the “Population Mitotic Cells (%)” value [4] was 48.98% and 50%, the “Population Normal (%)” value [4] was 100% and the “Population Pyknosed Nuclei (%)” value [4] was 9.16% and 11.3%. The “Population Tubulin-Different-Phenotype (%)” value [4] was 1.25% and 0%, the “Population Apoptotic (%)” value [5] was 38.46% and 51.11% and the “Population Fragmented Nuclei (%)” value [5] was 2.73% and 1.73%. The “Population Healthy Nuclei (%)” value [5] was 87.74% and 85.3%, the “Population Hoechst High Intensity Objects (%)” value [5] was 0.1% and 0% and the “Population Membrane Permeable-Phenotype (%)” value [5] was 0.6% and 3.04%. The “Population Mitochondria Different-Phenotype (%)” value [5] was 0.12% and 6.42%, the “Population Mitotic Cells (%)” value [5] was 61.54% and 48.89% and the “Population Normal (%)” value [5] was 99.9% and 100%. The “Population Pyknosed Nuclei (%)” value [5] was 9.54% and 12.97%, the “Population Tubulin-Different-Phenotype (%)” value [5] was 0.6% and 1.35% and the “Total Cell Count” value [5] was 955 and 347. The “Population Apoptotic (%)” value [6] was 46.51% and 53.12%, the “Population Fragmented Nuclei (%)” value [6] was 4.03% and 1.37% and the “Population Healthy Nuclei (%)” value [6] was 87.3% and 87.67%. The “Population Hoechst High Intensity Objects (%)” value [6] was 0%, the “Population Membrane Permeable-Phenotype (%)” value [6] was 1.15% and 3.52% and the “Population Mitochondria Different-Phenotype (%)” value [6] was 0% and 5.47%. The “Population Mitotic Cells (%)” value [6] was 53.49% and 46.88%, the “Population Normal (%)” value [6] was 100% and the “Population Pyknosed Nuclei (%)” value [6] was 8.67% and 10.96%. The “Population Tubulin-Different-Phenotype (%)” value [6] was 1.39% and 0%.

In the case of `S=c1[nH]nc(-c2cccs2)n1-c1ccccc1`, the “Population Apoptotic (%)” value [1] is reported as 50% and 31.82%, the “Population Fragmented Nuclei (%)” value [1] is reported as 2.88% and 1.49% and the “Population Healthy Nuclei (%)” value [1] is reported as 87.7% and 82.09%. For the same compound, the “Population Hoechst High Intensity Objects (%)” value [1] was 0%, the “Population Membrane Permeable-Phenotype (%)” value [1] was 0% and 3.64% and the “Population Mitochondria Different-Phenotype (%)” value [1] was 0.3% and 2.73%. For the same compound, the “Population Mitotic Cells (%)” value [1] was 50% and 68.18%, the “Population Normal (%)” value [1] was 100% and the “Population Pyknosed Nuclei (%)” value [1] was 9.42% and 16.42%. The “Population Tubulin-Different-Phenotype (%)” value [1] was 0.3% and 0%, the “Total Cell Count” value [1] was 382 and 134 and the “Population Apoptotic (%)” value [2] was 41.82% and 31.25%. For the same compound, the “Population Fragmented Nuclei (%)” value [2] was 1.86% and 4.61%, the “Population Healthy Nuclei (%)” value [2] was 83.55% and 84.87% and the “Population Hoechst High Intensity Objects (%)” value [2] was 0%. For the same compound, the “Population Membrane Permeable-Phenotype (%)” value [2] was 0.32% and 5.43%, the “Population Mitochondria Different-Phenotype (%)” value [2] was 0.32% and 5.43% and the “Population Mitotic Cells (%)” value [2] was 58.18% and 68.75%. For the same compound, the “Population Normal (%)” value [2] was 100%, the “Population Pyknosed Nuclei (%)” value [2] was 14.59% and 10.53% and the “Population Tubulin-Different-Phenotype (%)” value [2] was 0.63% and 0%. For the same compound, the “Total Cell Count” value [2] was 377 and 152, the “Population Apoptotic (%)” value [3] was 38.78% and 38.46% and the “Population Fragmented Nuclei (%)” value [3] was 1.97% and 1.6%. The “Population Healthy Nuclei (%)” value [3] was 88.36% and 84.57%, the “Population Hoechst High Intensity Objects (%)” value [3] was 0.2% and 0% and the “Population Membrane Permeable-Phenotype (%)” value [3] was 0.22% and 3.14%. The “Population Mitochondria Different-Phenotype (%)” value [3] was 0.22% and 3.14%, the “Population Mitotic Cells (%)” value [3] was 61.22% and 61.54% and the “Population Normal (%)” value [3] was 99.8% and 100%. For the same compound, the “Population Pyknosed Nuclei (%)” value [3] was 9.66% and 13.83%, the “Population Tubulin-Different-Phenotype (%)” value [3] was 0.89% and 0% and the “Total Cell Count” value [3] was 508 and 188. For the same compound, the “Population Apoptotic (%)” value [4] was 38.46% and 40%, the “Population Fragmented Nuclei (%)” value [4] was 2.57% and 1.6% and the “Population Healthy Nuclei (%)” value [4] was 87.15% and 87.77%. The “Population Hoechst High Intensity Objects (%)” value [4] was 0%, the “Population Membrane Permeable-Phenotype (%)” value [4] was 0.91% and 5.45% and the “Population Mitochondria Different-Phenotype (%)” value [4] was 0.23% and 3.03%. The “Population Mitotic Cells (%)” value [4] was 61.54% and 60%, the “Population Normal (%)” value [4] was 100% and the “Population Pyknosed Nuclei (%)” value [4] was 10.28% and 10.64%. The “Population Tubulin-Different-Phenotype (%)” value [4] was 0.91% and 1.21%, the “Total Cell Count” value [4] was 506 and 188 and the “Population Apoptotic (%)” value [5] was 48.15% and 60%. The “Population Fragmented Nuclei (%)” value [5] was 1.9% and 2.52%, the “Population Healthy Nuclei (%)” value [5] was 90.4% and 84.91% and the “Population Hoechst High Intensity Objects (%)” value [5] was 0.09% and 0%. For the same compound, the “Population Membrane Permeable-Phenotype (%)” value [5] was 0.84% and 0.74%, the “Population Mitochondria Different-Phenotype (%)” value [5] was 0% and 3.7% and the “Population Mitotic Cells (%)” value [5] was 51.85% and 40%. For the same compound, the “Population Normal (%)” value [5] was 99.91% and 100%, the “Population Pyknosed Nuclei (%)” value [5] was 7.7% and 12.58% and the “Population Tubulin-Different-Phenotype (%)” value [5] was 0.63% and 0%. For the same compound, the “Population Apoptotic (%)” value [6] was 25.3% and 58.62%, the “Population Fragmented Nuclei (%)” value [6] was 3.4% and 3.18% and the “Population Healthy Nuclei (%)” value [6] was 88.05% and 87.58%. The “Population Hoechst High Intensity Objects (%)” value [6] was 0%, the “Population Membrane Permeable-Phenotype (%)” value [6] was 1.29% and 2.18% and the “Population Mitochondria Different-Phenotype (%)” value [6] was 0.12% and 3.27%. For the same compound, the “Population Mitotic Cells (%)” value [6] was 74.7% and 41.38%, the “Population Normal (%)” value [6] was 100% and the “Population Pyknosed Nuclei (%)” value [6] was 8.55% and 9.24%. For the same compound, the “Population Tubulin-Different-Phenotype (%)” value [6] was 0.94% and 0%.
